Published values from different studies.
Each line is one published result; the experiments were not run side by side.
Target: Tyrosine-protein kinase Fes/Fps (FES, Homo sapiens, UniProt P07332)

Cn1cncc1[C@@](O)(COc1ccc(C#N)cc1-c1ccc(OC(F)(F)F)cc1)c1ccc(C#N)cc1
remaining binding (cell-free assay; competition with immobilised ligand; 1 µM): 100%

C#Cc1n[nH]c2c(-c3cn([C@@H](C)c4ccccc4)c(=O)[nH]c3=O)cc(F)cc12
inhibition (enzyme activity; inhibitor; 0.1 µM): 7.4%

c1ccc(C(NCCNC(c2ccccc2)c2ccccc2)c2ccccc2)cc1
inhibition (enzyme activity; inhibitor; 10 µM): -2%

CC(C)(C)c1cc(C=C(C#N)C#N)cc(Br)c1O
remaining activity (enzyme activity; inhibitor; 0.5 µM): 105%

Nc1ncc(-c2nc(N3CCOCC3)nc(N3CCOCC3)n2)c(C(F)F)n1
remaining binding (binding; competition with immobilised ligand; 10 µM): 91%

C[C@H](C(=O)N[C@H]1COc2ccccc2[C@@H]1S(C)(=O)=O)c1ccc(F)cc1
inhibition (enzyme activity; inhibitor; 10 µM): -14%

COc1ncccc1-c1cnn2ccc(N3CCN(C(=O)OC(C)C)CC3)nc12
remaining binding (binding; competition with immobilised ligand; 1 µM): 100%

Cc1nn(C)cc1-c1nc2c(N3CCN(Cc4ccc(Cl)cc4)CC3)c(Cl)cnc2[nH]1
remaining binding (binding; competition with immobilised ligand; 1 µM): 100%

Cn1cc(-c2cccc(N3CCc4c(sc5c4CC(C)(C)C5)C3=O)c2CO)cc(Nc2ccncn2)c1=O
inhibition (enzyme activity; inhibitor; 1 µM): 4%

C#Cc1n[nH]c2c(-c3cn(C(C)c4ccccn4)c(=O)[nH]c3=O)cc(F)cc12 (stereo not drawn)
inhibition (enzyme activity; inhibitor; 1 µM): 5.3%

Cn1cc(-c2cc(F)cc(N3CCn4c(cc5c4CCCC5)C3=O)c2CO)cc(Nc2ccc(N3CCN(C4COC4)CC3)cn2)c1=O
inhibition (enzyme activity; inhibitor; 0.1 µM): 9%

O=c1[nH]c2ccccc2n1C1CCN(Cc2ccc(-c3[nH]c4cc5ncnc5cc4nc3-c3ccccc3)cc2)CC1
remaining signal (cell-free assay; 0.5 µM): 101%
